In PMC9391279 (Cell chemical biology, 2022):

Legend:
Keap1-BTB domain = Keap1-BTB domain (Homo sapiens, UniProt Q14145); assay: TR-FRET ligand displacement assay, Keap1-BTB domain; assay type: binding
BRD4 in MDA-MB-231 cells [1] = molecular target: T1, BRD4 in MDA-MB-231 cells (Homo sapiens, UniProt O60885); assay: BRD4 degradation rescue experiments, MDA-MB-231; assay type: cell-based, H. sapiens; conditions: for Rescue of CS-JQ1-induced BRD4 degradation by co-treatment: MDA-MB-231, co-treatment with CS-JQ1, 5 h; for Rescue of dBET6-induced BRD4 degradation by co-treatment: MDA-MB-231, co-treatment with dBET6, 5 h
[2] = system: full-length Keap1 and individual BRD4 bromodomains; assay type: biochemical; conditions: BRD4(BD1) or BRD4(BD2)
BRD4 in MDA-MB-231 cells [3] = molecular target: T1, BRD4 in MDA-MB-231 cells; assay: BRD4 ubiquitination by immunoprecipitation / Western blot; assay type: cell-based, H. sapiens; conditions: MDA-MB-231, 5 h
BRD4 in MCF7 cells [4] = molecular target: T2, BRD4 in MCF7 cells (Homo sapiens, UniProt O60885); assay: TR-FRET BRD4 quantification, 24-well plate format, MCF7; assay type: cell-based, H. sapiens; conditions: MCF7, 5 h treatment, 1 h washout
BRD4 in MDA-MB-231 cells [5] = molecular target: T1, BRD4 in MDA-MB-231 cells; assay: TR-FRET BRD4 quantification, 96-well plate format; assay type: cell-based, H. sapiens; conditions: MDA-MB-231, 30 min to 10 h, 96-well no wash-out
BRD4 = assay: TR-FRET ligand displacement assays with recombinant BRD4; assay type: binding, human; conditions: Figure 4B
Method in brief: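 Tracer displacement of JQ1-FITC (20 nM) from 4 nM GST-BRD4(BD1) or GST-BRD4(BD2) with 4 nM CoraFluor-1 anti-GST VHH, in HEPES/NaCl/BSA/Tween buffer, pH 7.5. Endogenous BRD4 was tested in clarified MCF7 lysate at 0.8 mg/mL total protein. Floor was a 10 μM reference inhibitor; ceiling was no inhibitor. Four-parameter IC50 fits were converted to KD,app by Cheng-Prusoff using tracer KD,app.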

Keap1-Kelch domain = Keap1-Kelch domain (Homo sapiens, UniProt Q14145); assay: TR-FRET ligand displacement assay, Keap1-Kelch domain; assay type: binding
BRD4 in MDA-MB-231 cells [6] = molecular target: T1, BRD4 in MDA-MB-231 cells; assay: TR-FRET BRD4 quantification, 24-well plate format, MDA-MB-231; assay type: cell-based, H. sapiens; conditions: MDA-MB-231, 5 h treatment, 1 h washout
BRD4 in MCF7 cells [7] = molecular target: T2, BRD4 in MCF7 cells; assay: BRD4 degradation rescue experiments, MCF7; assay type: cell-based, H. sapiens; conditions: for Rescue of CS-JQ1-induced BRD4 degradation by co-treatment: MCF7, co-treatment with CS-JQ1, 5 h; for Rescue of dBET6-induced BRD4 degradation by co-treatment: MCF7, co-treatment with dBET6, 5 h
BRD4(BD2) = conditions: read-out: KD,BD2, ref Faivre et al., 2020; cited from earlier work
BRD4(BD1) = conditions: read-out: KD,BD1, ref Faivre et al., 2020; cited from earlier work

Sequence of Keap1-BTB domain (Q14145 whole entry, the tested form may be a part): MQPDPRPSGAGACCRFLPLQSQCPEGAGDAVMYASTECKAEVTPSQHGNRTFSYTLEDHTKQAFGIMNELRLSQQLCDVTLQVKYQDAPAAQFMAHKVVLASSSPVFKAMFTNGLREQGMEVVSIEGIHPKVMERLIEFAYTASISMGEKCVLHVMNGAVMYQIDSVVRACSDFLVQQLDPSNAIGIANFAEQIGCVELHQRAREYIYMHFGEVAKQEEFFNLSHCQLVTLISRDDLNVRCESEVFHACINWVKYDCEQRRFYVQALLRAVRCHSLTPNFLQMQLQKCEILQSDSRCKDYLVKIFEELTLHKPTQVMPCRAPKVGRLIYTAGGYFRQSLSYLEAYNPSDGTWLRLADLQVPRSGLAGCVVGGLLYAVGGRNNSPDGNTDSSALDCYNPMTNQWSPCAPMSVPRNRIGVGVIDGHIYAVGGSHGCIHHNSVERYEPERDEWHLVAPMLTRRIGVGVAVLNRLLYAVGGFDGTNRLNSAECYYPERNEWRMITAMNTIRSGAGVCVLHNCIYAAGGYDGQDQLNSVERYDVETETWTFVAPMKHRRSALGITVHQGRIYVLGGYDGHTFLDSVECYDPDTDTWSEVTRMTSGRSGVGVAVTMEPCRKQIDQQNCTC
Sequence of Keap1-Kelch domain (Q14145 whole entry, the tested form may be a part): as above

Row | Structure (SMILES) | Rescue of CS-JQ1-induced BRD4 degradation by co-treatment (BRD4 in MDA-MB-231 cells [1]) | Rescue of CS-JQ1-induced BRD4 degradation by co-treatment (BRD4 in MCF7 cells [7]) | Rescue of dBET6-induced BRD4 degradation by co-treatment (BRD4 in MCF7 cells [7]) | Rescue of dBET6-induced BRD4 degradation by co-treatment (BRD4 in MDA-MB-231 cells [1]) | other results
1 | COC(=O)[C@]12CCC(C)(C)C[C@H]1[C@H]1C(=O)C=C3[C@@]4(C)C=C(C#N)C(=O)C(C)(C)[C@@H]4CC[C@@]3(C)[C@]1(C)CC2 [CDDO-Me, bardoxolone methyl] | not altered |  |  |  | Kd (Keap1-BTB domain): 24 nM
2 | CC1=C(O)C(=O)C=C2C1=CC=C1[C@@]2(C)CC[C@@]2(C)[C@@H]3C[C@](C)(C(=O)NCCCOCCOCCOCCCNC(=O)CC4N=C(c5ccc(Cl)cc5)c5c(sc(C)c5C)-n5c(C)nnc54)CC[C@]3(C)CC[C@]12C (stereo partly drawn) [CS-JQ1, (2R,4aS,6aS,12bR,14aS,14bR)-N-(1-(4-(4-chlorophenyl)-2,3,9-trimethyl-6H-thieno[3,2-f][1,2,4]triazolo[4,3-a][1,4]diazepin-6-yl)-2-oxo-7,10,13-trioxa-3-azahexadecan-16-yl)-10-hydroxy-2,4a,6a,9,12b,14a-hexamethyl-11-oxo-1,2,3,4,4a,5,6,6a,11,12b,13,14,14a,14b-tetradecahydropicene-2-carboxamide] |  |  |  |  | Ternary complex formation between full-length Keap1 and individual BRD4 bromodomains [2]: could induce ternary complex formation; Affinity for the Keap1 BTB domain (in words) (Keap1-BTB domain; compared with celastrol): slightly improved affinity; Induction of BRD4 ubiquitination (BRD4 in MDA-MB-231 cells [3]): induce BRD4 ubiquitination; BRD4 level by TR-FRET after treatment (in words) (BRD4 in MCF7 cells [4]): dose-dependent and efficient degradation of BRD4; BRD4 degradation kinetics (in words) (BRD4 in MDA-MB-231 cells [5]): slightly slower kinetics; Target engagement with BRD4 (in words) (BRD4): validated target engagement with BRD4; Binding to the Keap1 Kelch domain (in words) (Keap1-Kelch domain): lost the ability to bind; BRD4 level by TR-FRET after treatment (in words) (BRD4 in MDA-MB-231 cells [6]): dose-dependent and efficient degradation of BRD4
3 | NS(=O)(=O)OC[C@H]1C[C@@H](Nc2ccnc3cc(-c4cccc(SC(F)(F)F)c4)nn23)[C@H](O)[C@@H]1O [MLN7243] | restored BRD4 levels | restored BRD4 levels | attenuated | attenuated | 
4 | Nc1cccc2c1C(=O)N(C1CCC(=O)NC1=O)C2=O (stereo not drawn) [pomalidomide] |  |  | attenuated | attenuated | 
5 | NS(=O)(=O)OC[C@@H]1C[C@@H](n2ccc3c(N[C@H]4CCc5ccccc54)ncnc32)C[C@@H]1O [MLN4924] | restored BRD4 levels | restored BRD4 levels | attenuated | attenuated | 
6 | CCS(=O)(=O)Nc1ccc(Oc2ccc(F)cc2F)c(-c2cn(C)c(=O)c3[nH]ccc23)c1 [ABBV-075, ABBV-075 (Mivebresib)] |  |  |  |  | Kd (BRD4(BD2)): 2.5 nM; Kd (BRD4(BD1)): 13.8 nM
7 | Cc1ncsc1-c1ccc(CNC(=O)[C@@H]2C[C@@H](O)CN2C(=O)[C@@H](NC(=O)COCCOCCOCCNC(=O)C[C@@H]2N=C(c3ccc(Cl)cc3)c3c(sc(C)c3C)-n3c(C)nnc32)C(C)(C)C)cc1 [MZ1] |  |  |  |  | BRD4 degradation kinetics (in words) (BRD4 in MDA-MB-231 cells [5]): slightly slower degradation kinetics
8 | CC1=C(O)C(=O)C=C2C1=CC=C1[C@@]2(C)CC[C@@]2(C)[C@@H]3C[C@](C)(C(=O)O)CC[C@]3(C)CC[C@]12C [CS, celastrol] | reduced CS-JQ1 degradation efficiency | reduced CS-JQ1 degradation efficiency |  |  | 
9 | CC(C)C[C@H](NC(=O)[C@H](Cc1ccccc1)NC(=O)c1cnccn1)B(O)O [bortezomib] |  |  | attenuated | attenuated | 
